Measurements reported in ChEMBL document CHEMBL1649503, “Alkoxyalkyl esters of 9-(s)-(3-hydroxy-2-phosphonomethoxypropyl) adenine are potent and selective inhibitors of hepatitis B virus (HBV) replication in vitro and in HBV transgenic mice in vivo” (Antimicrob Agents Chemother, 2009).

Key:
Hepatitis B virus [1] = assay: Antiviral activity against HBV infected in transgenic mouse assessed as decrease in liver viral DNA level at 4 mg/kg, po administered daily for 14 days measured post last dose; assay type: functional; settings: for ED50: Hepatitis B virus, Liver, 336 h; for ED90: dose 4 mg/kg
Outline: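 Homozygous male and female HBV transgenic mice (founder 1.3.32; 22.2 ± 2.8 g) received drug in distilled water by oral gavage, 0.1 ml/10 g, at 7 µmol/kg (4 mg/kg) daily for 14 days. About 0.1 g liver was lysed at necropsy, and DNA was extracted with phenol-chloroform. HBV DNA was measured by qPCR normalized to GAPDH, using duplicate CTs against a dilution standard curve, in relative units/µg cell DNA.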

Hepatitis B virus [2] = assay: Antiviral activity against HBV infected in human HepG2(2.2.15) cells assessed as decrease in extracellular viral DNA level after 24 hrs by blot hybridization assay; assay type: functional, organism-based; settings: HepG2 2.2.15, 24 h
Outline: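 Confluent 2.2.15 cells in RPMI 1640 with 2% FBS got nine consecutive daily doses, with medium replaced daily with drug-containing medium. Six wells per concentration over two replicate plates. Cells were pelleted from the medium, which was kept at 4°C and not frozen. Extracellular HBV DNA was quantified by blot hybridization 24 h after the last dose.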

[3] = Selectivity index, ratio of CC50 for human HepG2(2.2.15) cells to EC50 for HBV infected in human HepG2(2.2.15) cells
Outline: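 Ratio from two 2.2.15 readouts after nine daily doses in RPMI/2% FBS. Extracellular HBV DNA was measured by quantitative blot hybridization and cytotoxicity by neutral red uptake (three cultures per concentration), both 24 h after the final dose.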

[4] = Cytotoxicity against human HepG2(2.2.15) cells after 24 hrs by neutral red assay; assay type: cell-based
Outline: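 2.2.15 cells, RPMI 1640 with 2% FBS, dosed daily for nine consecutive days. Viability was read by neutral red uptake, absorbance of internalized dye at 510, 24 h after the last treatment, three cultures per concentration.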

HepG2 [5] = assay: Drug metabolism in human HepG2 cells assessed as HPMPApp uptake at 10 uM after 48 hrs; assay type: ADME, cell-based; settings: hepg2, 48 h
HepG2 [6] = assay: Drug metabolism in human HepG2 cells assessed as HPMPAp uptake at 10 uM after 48 hrs; assay type: ADME, cell-based; settings: hepg2, 48 h
HepG2 [7] = assay: Drug metabolism in human HepG2 cells assessed as HPMPA uptake at 10 uM after 48 hrs; assay type: ADME, cell-based; settings: hepg2, 48 h
HepG2 [8] = assay: Drug metabolism in human HepG2 cells assessed as unidentified metabolite uptake at 10 uM after 24 hrs; assay type: ADME, cell-based; settings: hepg2, 24 h
Outline: (§1)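 Nearly confluent HepG2 flasks got 14C-labeled drug (final 10 µM, 50 mCi/mmol) for 24 h. Cells were washed with cold PBS, lysed in water by two freeze-thaw cycles and sonication, then extracted with cold TCA (8% final) and centrifuged at 4°C. Supernatant was counted and analyzed by SAX ion-exchange HPLC, with metabolites assigned by retention versus reference standards.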

HepG2 [9] = assay: Drug metabolism in human HepG2 cells assessed as unidentified metabolite uptake at 10 uM after 48 hrs; assay type: ADME, cell-based; settings: hepg2, 48 h
HepG2 [10] = assay: Drug metabolism in human HepG2 cells assessed as HPMPA uptake at 10 uM after 24 hrs; assay type: ADME, cell-based; settings: hepg2, 24 h; outline: as §1
HepG2 [11] = assay: Drug metabolism in human HepG2 cells assessed as HPMPAp uptake at 10 uM after 24 hrs; assay type: ADME, cell-based; settings: hepg2, 24 h; outline: as §1
HepG2 [12] = assay: Drug metabolism in human HepG2 cells assessed as HPMPApp uptake at 10 uM after 24 hrs; assay type: ADME, cell-based; settings: hepg2, 24 h; outline: as §1
Hepatitis B virus [13] = assay: Antiviral activity against HBV harboring RNA polymerase L180M/M204V mutant gene infected in human HuH7 cells assessed as decrease in viral transient transfection after 5 days; settings: Huh-7, 5 days
Hepatitis B virus [14] = assay: Antiviral activity against HBV harboring RNA polymerase M204V mutant gene infected in human HuH7 cells assessed as decrease in viral transient transfection after 5 days; settings: Huh-7, 5 days
Hepatitis B virus [15] = assay: Antiviral activity against wild type HBV infected in human HuH7 cells assessed as decrease in viral transient transfection after 5 days; settings: Huh-7, 5 days
Hepatitis B virus [16] = assay: Antiviral activity against HBV harboring RNA polymerase M204I mutant gene infected in human HuH7 cells assessed as decrease in viral transient transfection after 5 days; settings: Huh-7, 5 days
Hepatitis B virus [17] = assay: Antiviral activity against HBV harboring RNA polymerase N236T mutant gene infected in human HuH7 cells assessed as decrease in viral transient transfection […]; assay type: functional, organism-based; settings: Huh-7
Outline: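 Lamivudine- and adefovir-resistant HBV mutants introduced into Huh7 cells by transient transfection. Compounds were tested in a 5-day assay.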

Hepatitis B virus [18] = assay: Antiviral activity against HBV harboring RNA polymerase L180M mutant gene infected in human HuH7 cells assessed as decrease in viral transient transfection after 5 days; settings: Huh-7, 5 days

EC50 (Hepatitis B virus [2]) [µM] | EC90 (Hepatitis B virus [2]) [µM] | SMILES | ED50 (Hepatitis B virus [1]) [µmol/kg] | ED90 (Hepatitis B virus [1]) [µmol/kg] | Selectivity Index [3] | CC50 at 24 h [4] [µM] | EC50 (Hepatitis B virus [13]) [µM] | EC90 (Hepatitis B virus [13]) [µM] | EC50 (Hepatitis B virus [14]) [µM] | EC90 (Hepatitis B virus [14]) [µM] | EC90 (Hepatitis B virus [15]) [µM] | EC50 (Hepatitis B virus [16]) [µM] | EC90 (Hepatitis B virus [16]) [µM] | EC50 (Hepatitis B virus [17]) [µM] | EC90 (Hepatitis B virus [17]) [µM] | EC50 (Hepatitis B virus [18]) [µM] | EC90 (Hepatitis B virus [18]) [µM] | other results
0.059 | 0.181 | CC(C)CCCCCCCCCCCCCCOCCCOP(=O)(O)CO[C@H](CO)Cn1cnc2c(N)ncnc21 | 0.082 | 2.96 | >1657 | > 300 | – | – | – | – | – | – | – | – | – | – | – | –
1.2 | 5.05 | Nc1ncnc2c1ncn2C[C@@H](CO)OCP(=O)(O)O | – | – | >60 | > 300 | – | – | – | – | – | – | – | – | – | – | – | Drug uptake (HepG2 [5]): 13 pmol; Drug uptake (HepG2 [6]): 70 pmol; Drug uptake (HepG2 [7]): 10 pmol; Drug uptake (HepG2 [8]): 33 pmol; Drug uptake (HepG2 [9]): 62 pmol; Drug uptake (HepG2 [10]): 26 pmol; Drug uptake (HepG2 [11]): 27 pmol; Drug uptake (HepG2 [12]): 34 pmol
0.076 | 0.211 | CCCCCCCCCCCCCCCCCCOCCOP(=O)(O)CO[C@H](CO)Cn1cnc2c(N)ncnc21 | 0.35 | 6.91 | >1422 | > 300 | – | – | – | – | – | – | – | – | – | – | – | –

More lines, now with the values behind:

SMILES | EC50 (Hepatitis B virus [2]) [µM] | EC90 (Hepatitis B virus [2]) [µM] | ED50 (Hepatitis B virus [1]) [µmol/kg] | ED90 (Hepatitis B virus [1]) [µmol/kg] | Selectivity Index [3] | CC50 at 24 h [4] [µM] | EC50 (Hepatitis B virus [13]) [µM] | EC90 (Hepatitis B virus [13]) [µM] | EC50 (Hepatitis B virus [14]) [µM] | EC90 (Hepatitis B virus [14]) [µM] | EC90 (Hepatitis B virus [15]) [µM] | EC50 (Hepatitis B virus [16]) [µM] | EC90 (Hepatitis B virus [16]) [µM] | EC50 (Hepatitis B virus [17]) [µM] | EC90 (Hepatitis B virus [17]) [µM] | EC50 (Hepatitis B virus [18]) [µM] | EC90 (Hepatitis B virus [18]) [µM] | other results
CC(C)(C)C(=O)OCOP(=O)(COCCn1cnc2c(N)ncnc21)OCOC(=O)C(C)(C)C [ADEFOVIR DIPIVOXIL] | – | – | 0.2 | 3.6 | – | – | 2.5 | 7.6 | 1.5 | 7.2 | 7 | 2.4 | 8 | 14 | 52 | 2.6 | 7.3 | EC50 (Hepatitis B virus [15]): 2 µM
Nc1ccn([C@@H]2CS[C@H](CO)O2)c(=O)n1 [LAMIVUDINE] | – | – | – | – | – | – | > 100 | > 100 | > 100 | > 100 | 3 | > 100 | > 100 | 0.3 | 1.5 | 16 | 41 | –
